An excerpt weighted towards active compounds, which were near 2.6% of everything screened.
miR-122 sensor – inhibitors of miR-122 in Huh7 cells | hit rate 0.3% among 340,000 | Huh7 miR-122 Renilla luciferase sensor, 48 h; neutral wells = 0, positive control = 100 | activation (reporter increase), % at 12.5 µM;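 active = mean replicate activation score at least 90 and every replicate individually at or above 90; inconclusive = only one of the two criteria met; inactive = neither criterion met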;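 note: higher luciferase means less miR-122 activity so hits act as miR-122 inhibitors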
Ecoli rRNA inh – inhibitors of bacterial rRNA selective over humanized ribosomes; E. coli WT GFP vs humanized-ribosome RFP mutants, fluorescence, 24 h; active compounds read low; DMSO median 0, no signal -100; GFP signal change (wild-type ribosome), % (concentration not given with the values); hit rate 1.6% among 350,000; AID 720706;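 active = significant combined selectivity score with lowered wild-type GFP, culture density cut under 30%, mutant RFP and density less affected; inactive = any of these conditions unmet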
S100A4 MyoIIA – blocks human S100A4 binding to myosin IIA peptide; P26447; S100A4/TAMRA-MyoIIA peptide fluorescence polarization; inhibition, % at 10.7 µM; hit rate 0.14% among 360,000; AID 652163;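 active = mean inhibition of at least 70% across replicates, with every replicate also reaching that level; inconclusive = mean inhibition reaches 70% but some replicates fall short; inactive = mean inhibition below 70%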
Target sequence (P26447 whole entry, looked up): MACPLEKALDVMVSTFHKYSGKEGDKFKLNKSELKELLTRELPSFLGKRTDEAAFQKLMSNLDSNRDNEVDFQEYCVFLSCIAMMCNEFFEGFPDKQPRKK
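incubation = readout 5 min after mixing, signal stable up to 60 min | system = S100A4 monomer protein | buffer or medium = HEPES pH 7.2 with CaCl2, KCl, NaCl, DTT, Triton | benchmarks = neutral control DMSO, positive control TFP | also added = fluorescent myosin IIA peptide, 5 nM | compound dosing = one concentration per compound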
HIV Env fusion – blocks HIV Env-driven cell-cell fusion. HeLa-JRFL Env/CEM21 cell fusion, luciferase. AID 651610. hit rate 1.1% among 360,000. inhibition, % at 12.3 µM;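 active = mean replicate inhibition score of at least 50 and every replicate individually at or above 50; inconclusive = only one of the two criteria met; inactive = mean below 50 and not all replicates reaching 50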;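 note: 0% = plate neutral controls and 100% = maraviroc near 300 nM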
FN deposition inh – fibronectin deposition inhibition; AH1F fibroblasts, Alexa488-fibronectin deposition fluorescence, overnight; inhibition, % at 12.6 µM; hit rate 0.086% among 350,000; AID 743247;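 active = mean inhibition across replicates of 30% or more, regardless of how many single replicates reach that level; inconclusive = mean under 30% yet at least half of replicates reach 30%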;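 note: positive control wells lacked labelled fibronectin entirely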
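Assay system: AH1F fibroblasts / Quantity: 10000 cells per well / Medium: DMEM plus 2% serum, read in PBS / Reagent: labelled fibronectin 24 nM / Dosing: single dose, pinned / Times: 1 h cell attachment, overnight exposure to compound and label / Signal: fluorescence, ex 485 nm, em 525 nm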
Vif inh – HIV Vif inhibition; inhibition, % at 7.49 µM; AID 602346; hit rate 0.35% among 340,000; HEK293T cells, Vif self-association by quenched fluorescence, imaging, 24 h; in the data active = inhibition above about 50%, passing the limit was not always enough; inconclusive = no clear call, values can overlap the other calls; inactive = below about 31%
Starred values were filed as active, the others as inactive; i = inactive; u = inconclusive; x = no result shown; [ ] = dose if it differs, or a comment.

SMILES	miR-122 sensor	Ecoli rRNA inh	S100A4 MyoIIA	HIV Env fusion	FN deposition inh	Vif inh
N#C/C(=C\c1c(N(Cc2ccccc2)Cc2ccccc2)nc2ccccn2c1=O)C(N)=O	x	x	x	58*	-2	-3
CCCNC(=O)N(C)C[C@H]1Oc2ncc(Br)cc2C(=O)N([C@H](C)CO)C[C@@H]1C	12[16.7 µM]	3	-2	x	0	x
O=C(c1ccco1)N1CCN(c2ncnc3c2[nH]c2ccc(Br)cc23)CC1	1	x	x	x	x	-17
CN1CCN(C(=O)c2ccccc2NC(=O)c2sc3ccccc3c2Cl)CC1	0	-12	-4	5	4	-2
Cc1ccc(C(=O)Nc2ccccc2C(=O)O)cc1S(=O)(=O)Nc1ccccc1	92*	-14	-2	4	13	u
CCOC(=O)Cc1csc(NC(=O)c2cc3ccccc3o2)n1	x	-19*	-2	-7	-6	-3
CC(=O)c1ccc(OC(=O)C(CCS(C)(=O)=O)N2C(=O)c3ccccc3C2=O)cc1 (stereo not given)	-1	x	x	-116	x	81*
Nc1nc(N)c(Cc2ccc(Cl)cc2Cl)c(N)n1	6	-29*	-13	-15	-4	-1
CC(CCc1ccccc1)NC(=O)CN(C)Cc1ccccc1F (stereo not given)	3	-29*	-3	16	3	-7
CN1C(=O)c2cc(NC(=O)c3cccs3)ccc2OC[C@@H]2O[C@@H](CC(=O)N3CCCCC3)CC[C@H]21	20[16.7 µM]	-1	-2	16[16.7 µM]	-18	x
COC(=O)C[C@H]1C[C@@H]2c3cc(NC(=O)Nc4ccc(OC)cc4)ccc3O[C@@H]2[C@H](CO)O1	0[16.7 µM]	-3	x	10[16.7 µM]	2	x
CCc1ccc2c(c1)NC(=O)C2(C)Cc1ccc(F)cc1 (stereo not given)	-4	-32	-3	-13	6	0
Cc1ccc(NC(=O)C(=O)c2c(-c3ccccc3)cc3ccccn23)cc1S(=O)(=O)N1CCOCC1	247*	x	x	-27	-8	-16
CO[C@@H]1CN(C)C(=O)c2ccc(NS(C)(=O)=O)cc2OC[C@H](C)N(CC2CCOCC2)C[C@@H]1C	7[16.7 µM]	1	-12	12[16.7 µM]	-11	x
COc1ccc2c3c([nH]c2c1)[C@H](CO)N(Cc1ccccn1)CC31CN(C(C)=O)C1	x	4	x	x	x	x
CC1CCN(C(=O)c2ncn3c2C(=O)N[C@H](C)C3)CC1	x	11	0	72*	-5	x
COc1ccc2c3c(n(C)c2c1)[C@@H](CO)N(C)CC31CN(S(=O)(=O)c2cn(C)cn2)C1	x	0	18	x	x	x
CCCNC(=O)N1CC2(CCN(C(=O)CN(C)C)CC2)c2c(n(C)c3cc(OC)ccc23)[C@H]1CO	x	3	5	x	x	x
CNc1snc(C)c1C(=O)OC(C)C(=O)c1ccc(F)cc1 (stereo not given)	x	-24*	-1	8	-8	-7
C[C@@H]1CCCCO[C@H](CN(C)C(=O)CCCN(C)C)[C@@H](C)CN([C@@H](C)CO)C(=O)c2cc(NC(=O)c3ccccc3)ccc2O1	-4[16.7 µM]	0	x	-12[16.7 µM]	x	x
COC(=O)C[C@@H]1C[C@H]2c3cc(NS(=O)(=O)c4cccc(OC)c4)ccc3O[C@H]2[C@@H](CO)O1	-3[16.7 µM]	-1	8	60*[16.7 µM]	x	x
COC(=O)c1ccc(/C=N/OCC(=O)NC2CCCCCCC2)cc1	163*	x	x	x	x	x
O=C(COc1ccccc1)NNc1nc2ccccc2s1	14	-28*	-2	-4	-8	-3
NCC[C@@H]1CC[C@H](NC(=O)C2CC2)[C@@H](CO)O1	x	2	7	-18[16.7 µM]	-7	x
C[C@H](CO)N1C[C@H](C)[C@@H](CN(C)C(=O)Nc2ccc(C(F)(F)F)cc2)Oc2ccc(NC(=O)Nc3ccc(C(F)(F)F)cc3)cc2CC1=O	20[16.7 µM]	-1	-9	6[16.7 µM]	x	x
SMILES	miR-122 sensor	Ecoli rRNA inh	S100A4 MyoIIA	HIV Env fusion	FN deposition inh	Vif inh
CCOC(=O)N1CCC(N(CCOC)C(=O)Nc2ccc(Cl)cc2)CC1	-9	-16*	2	x	x	x
CCN(C[C@H]1N[C@@](CC)(C(=O)OC)[C@H]2C(=O)N(C)C(=O)[C@@H]12)C(=O)Nc1ccc(C(F)(F)F)cc1	1	-24*	0	-27	5	-18
CC(C)N(C(=O)[C@H]1C[C@H](CC(=O)NCCCN(C)C)C(=O)N2CCc3c([nH]c4cc(CCC(=O)N(C)C)ccc34)[C@]12C)C(C)C	10	14	-1	10	-3	x
COc1ccc(OCC(=O)N2CCc3ccccc3C2)cc1	-2	4	5	2	6	-4
COc1cccc(-c2ccc3c(c2)[C@@H]2[C@@H](CCN2S(=O)(=O)c2cccc(OC)c2)[C@@H](CO)N3)c1	-13[16.7 µM]	-2	-50	x	38*	x
C[C@@H]1CN([C@@H](C)CO)C(=O)c2cc(NC(=O)NC3CCCCC3)ccc2O[C@@H](C)CCCCO[C@H]1CN(C)Cc1ccc(Cl)c(Cl)c1	-2[16.7 µM]	-1	13	26[16.7 µM]	x	x
O=C(CSc1nc(C2CC2)nc2ccccc12)Nc1ccccc1Cl	x	0	-7	0	4	-2
C/C(=N\NC(=O)c1cc(-c2ccc(C)s2)[nH]n1)c1ccncc1	x	-15*	4	13	11	-9
CC(c1ccco1)N(C(=O)C12CC3(C)CC(C)(CC(C)(C3)C1)C2)c1ccccn1 (stereo not given)	2	x	x	76*	-10	12
O=C(NC1CCCCC1)C(c1cccs1)N(Cc1cccs1)C(=O)c1cccs1 (stereo not given)	9	x	x	94*	-11	-9
CCCCN(C)C(=O)c1oc2ccc(S(=O)(=O)N3CCCCCC3)cc2c1C	-2	x	x	61*	1	-5
CC(C)C[C@H]1CNC(=O)C(=O)N1C[C@@H]1CCCN1C[C@H](Cc1ccc(O)cc1)N1C[C@H](Cc2ccccc2)N(CC2CCCCC2)C(=O)C1=O	x	-29*	6	-51	-17	x
Cc1ccccc1-c1ccc([C@@H]2[C@H]3CN(C(=O)c4cccnc4)CC(=O)N3[C@H]2CO)cc1	x	-2	x	x	x	x
Cc1ccc2[nH]c3c(c2c1)CN(C(=O)CN1c2ccc(F)cc2CCC1C)CC3 (stereo not given)	14	x	x	60*	4	0
O=C(C[C@H]1CC[C@H]2[C@@H](COC[C@H](O)CN2C(=O)Nc2ccc(F)cc2)O1)NCCc1ccccc1	-6[16.7 µM]	-6	-5	-10[16.7 µM]	-8	x
O=C(NC(Cc1c[nH]c2ccccc12)C(=O)O)c1ccc(F)cc1 (stereo not given)	x	2	3	2	-7	0
O=C(Nc1cccc(Cl)c1)c1ccc2c(=O)n3c(nc2c1)CCCCC3	-2	x	x	x	x	-24

Source: PubChem
